Reference: publication PMC2556891 (ACS chemical biology, 2008)
Changes are numbered by the printed parent chain.

Key:
[1] = target: ClC-ec1 (Escherichia coli, UniProt P37019); assay: Chloride flux assay with ClC-ec1 reconstituted in vesicles; assay type: biochemical
[2] = target: T1, ClC-0 (Torpedo marmorata, UniProt P21564); assay: ClC-0 currents, inside-out patches from Xenopus oocytes; assay type: cell-based; details: intracellular application, various concentrations
T1 sequence (P21564 1-805): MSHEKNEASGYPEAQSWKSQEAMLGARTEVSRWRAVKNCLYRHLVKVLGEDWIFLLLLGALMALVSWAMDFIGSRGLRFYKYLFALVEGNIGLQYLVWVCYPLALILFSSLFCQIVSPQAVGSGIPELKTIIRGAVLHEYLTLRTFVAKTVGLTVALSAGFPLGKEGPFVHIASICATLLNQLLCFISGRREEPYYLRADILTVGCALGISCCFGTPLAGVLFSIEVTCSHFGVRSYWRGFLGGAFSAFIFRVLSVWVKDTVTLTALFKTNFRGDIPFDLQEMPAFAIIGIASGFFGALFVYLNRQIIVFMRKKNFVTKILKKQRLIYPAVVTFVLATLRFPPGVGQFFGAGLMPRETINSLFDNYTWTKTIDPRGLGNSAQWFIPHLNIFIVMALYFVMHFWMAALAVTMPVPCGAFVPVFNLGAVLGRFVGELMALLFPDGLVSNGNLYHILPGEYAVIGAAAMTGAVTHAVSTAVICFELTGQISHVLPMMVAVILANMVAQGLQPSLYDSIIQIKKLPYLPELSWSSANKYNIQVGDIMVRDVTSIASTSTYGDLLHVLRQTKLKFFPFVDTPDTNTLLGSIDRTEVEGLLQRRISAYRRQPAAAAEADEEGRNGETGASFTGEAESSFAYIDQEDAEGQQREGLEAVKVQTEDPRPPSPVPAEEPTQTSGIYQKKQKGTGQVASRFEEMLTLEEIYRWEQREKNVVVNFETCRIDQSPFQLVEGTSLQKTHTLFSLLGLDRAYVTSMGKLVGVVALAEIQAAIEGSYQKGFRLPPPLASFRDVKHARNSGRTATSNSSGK
Outline: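 Defolliculated Xenopus oocytes injected with 27.5 nL ClC-0 RNA (~500 ng/μL) and kept at 16 °C for 2-7 days. Test compound delivered by microfluidic switching. Holding at 0 mV; every 5 s step to +50 mV (50 ms) then −100 mV (50 ms). Instantaneous −100 mV current taken over time as I/Io; initial inhibition rate fitted; 3-5 oocytes; mean ± SEM.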

[3] = Stability of DIDS in aqueous solution by reversed-phase HPLC; assay type: physicochemical
[4] = target: T1, ClC-0; details: cited from earlier work
[5] = target: T2, ClC-Ka (Homo sapiens, UniProt P51800); details: cited from earlier work
T2 sequence (P51800 1-687): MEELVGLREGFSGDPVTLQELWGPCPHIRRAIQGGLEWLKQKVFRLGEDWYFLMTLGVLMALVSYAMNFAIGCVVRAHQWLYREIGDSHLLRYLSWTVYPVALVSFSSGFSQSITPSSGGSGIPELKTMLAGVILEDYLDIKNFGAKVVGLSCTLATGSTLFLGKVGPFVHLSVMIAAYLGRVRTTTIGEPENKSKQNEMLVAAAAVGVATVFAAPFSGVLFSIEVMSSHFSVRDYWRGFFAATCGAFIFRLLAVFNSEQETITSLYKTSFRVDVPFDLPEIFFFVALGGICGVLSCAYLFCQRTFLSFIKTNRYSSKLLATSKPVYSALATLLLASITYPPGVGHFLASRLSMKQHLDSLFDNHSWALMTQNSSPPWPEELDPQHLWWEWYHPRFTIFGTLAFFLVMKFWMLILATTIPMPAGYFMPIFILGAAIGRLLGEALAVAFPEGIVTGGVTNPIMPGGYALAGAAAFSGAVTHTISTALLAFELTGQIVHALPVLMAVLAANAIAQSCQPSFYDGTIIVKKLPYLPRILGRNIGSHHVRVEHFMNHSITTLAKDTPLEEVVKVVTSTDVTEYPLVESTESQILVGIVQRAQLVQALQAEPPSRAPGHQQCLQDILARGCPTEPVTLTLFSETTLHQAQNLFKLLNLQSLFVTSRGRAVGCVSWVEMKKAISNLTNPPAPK
T2 sequence (Q8WZ55 1-320 Y98A partner): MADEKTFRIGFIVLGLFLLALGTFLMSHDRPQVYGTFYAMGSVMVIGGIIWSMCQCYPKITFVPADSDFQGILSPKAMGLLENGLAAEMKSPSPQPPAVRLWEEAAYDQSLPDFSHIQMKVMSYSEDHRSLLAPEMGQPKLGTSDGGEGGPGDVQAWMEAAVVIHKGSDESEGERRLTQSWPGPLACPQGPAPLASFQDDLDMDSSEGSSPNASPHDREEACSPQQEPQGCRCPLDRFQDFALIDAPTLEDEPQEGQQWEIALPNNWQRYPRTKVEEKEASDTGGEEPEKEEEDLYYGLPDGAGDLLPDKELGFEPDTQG

[6] = target: T3, ClC-Ka N68D (Homo sapiens, UniProt P51800, N68D); details: cited from earlier work
T3 sequence (P51800 1-687 N68D): T2 sequence (P51800 1-687) with N68D
T3 sequence (Q8WZ55 1-320 Y98A partner): T2 sequence (Q8WZ55 1-320 Y98A partner)

[7] = Hill fit of ClC-ec1 chloride flux inhibition

ClC-ec1, sequence (P37019 whole entry): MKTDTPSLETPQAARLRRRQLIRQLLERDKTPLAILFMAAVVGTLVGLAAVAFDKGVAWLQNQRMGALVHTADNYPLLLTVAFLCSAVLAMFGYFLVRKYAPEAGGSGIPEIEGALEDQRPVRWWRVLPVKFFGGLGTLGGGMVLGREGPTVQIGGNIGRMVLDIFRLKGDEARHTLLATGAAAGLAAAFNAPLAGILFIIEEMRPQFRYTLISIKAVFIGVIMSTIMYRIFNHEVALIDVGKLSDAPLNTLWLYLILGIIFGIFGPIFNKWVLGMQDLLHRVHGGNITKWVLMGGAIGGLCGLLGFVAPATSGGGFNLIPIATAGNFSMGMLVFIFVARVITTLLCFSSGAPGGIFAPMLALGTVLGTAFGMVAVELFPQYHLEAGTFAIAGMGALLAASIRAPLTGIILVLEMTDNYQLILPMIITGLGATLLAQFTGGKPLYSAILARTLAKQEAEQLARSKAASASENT

SMILES | effect on ClC-ec1 activity ([1]; at concentrations as high as 2 mM) | effect on ClC-0 [2] | (A/Ao)max [1, 7] | Hill coefficient n [1, 7] | stability in aqueous solution (reversed-phase HPLC) ([3]; after 3 h in aqueous solution) | stability in solution (HPLC) ([3]; after 48 h) | stability in solution (HPLC) ([3]; within 24 h in solution) | reversibility of ClC-0 inhibition [4] | reversibility of ClC-Ka inhibition from the extracellular side [5] | decrease of apparent affinity by N68D mutation in ClC-Ka [6]
Nc1ccc(C=Cc2ccc(N)cc2S(=O)(=O)O)c(S(=O)(=O)O)c1 [DADS, 4,4′-diaminostilbene-2,2′-disulfonic acid] | does not affect | no effect | – | – | – | – | – | – | – | –
O=S(=O)(O)c1cc(N=C=S)ccc1C=Cc1ccc(N=C=S)cc1S(=O)(=O)O [DIDS, 4,4′-diisothiocyanatostilbene-2,2′-disulfonic acid] | – | – | 1.08 | 2 | single peak | no DIDS was apparent | partially decomposed | irreversible | slowly reversible | 10 fold
